Experimental data gathered from unrelated publications.
Lines come from different studies, so protocols differ.
Target: Serine/threonine-protein kinase 32C (STK32C, Homo sapiens, UniProt Q86UX6)

C[C@H]1CC[C@H](n2c3cnccc3c3cnc(Nc4ccc5c(n4)CCN(C(=O)CO)C5)nc32)CC1  remaining signal (cell-free assay; 1 µM): 100%
CC(C)S(=O)(=O)c1ccc2nccc(Nc3ccc4sc(C5CCCC5)nc4c3)c2c1  activity vs control (enzyme activity; inhibitor; 1 µM): 102%
COc1ccc2oc(-c3ccc4nc(N)oc4c3)c/c(=N\c3ccccc3NC(=O)CCN)c2c1  remaining binding (binding; 1 µM): 100%
CCCCC(=O)Nc1ccc(-c2ccc3ncn(CCC)c(=O)c3c2)cn1  remaining binding (binding; competition with immobilised ligand; 0.5 µM): 92%
CO[C@@H]1[C@H](N(C)C(=O)c2ccccc2)C[C@H]2O[C@]1(C)n1c3ccccc3c3c4c(c5c6ccccc6n2c5c31)C(=O)NC4  inhibition (enzyme activity; inhibitor; 1 µM): 0%
N#Cc1ccc(NC(=O)Nc2ccccc2)cc1  remaining binding (cell-free assay; competition with immobilised ligand; 25 µM): 77%
Cc1ccc(NC(=O)c2ccnc(C(F)(F)F)c2)cc1-c1cc(OCCO)nc(N2CCOCC2)c1  remaining binding (binding; 1 µM): 100%
C#Cc1cnc(Nc2ccnc(CO)c2)nc1Nc1ccccc1S(C)(=O)=NC#N (stereo not shown)  remaining signal (cell-free assay; 1 µM): 100%
Cc1cc(O)c(-c2ccc([C@@H](C)CN(C)C)cc2)c2c1[nH]c(=O)c1sccc12  inhibition (enzyme activity; inhibitor; 0.1 µM; lysate): -1.49%
C=CC(=O)N1CCC[C@@H](n2nc(-c3ccc(Oc4ccccc4)cc3)c3c(N)ncnc32)C1  inhibition (enzyme activity; inhibitor; 1 µM): 14%
